Source: PubChem
KCNK9 block: KCNK9 potassium channel inhibitors, primary screen, HEK293 cells, thallium flux | FluxOR thallium flux fluorescence; active compounds read low | B-score at 10 µM | actives 1.2% (n = 310,000) | AID 488922, 2010;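 active means ratio B-score over 3 SD below the library mean, with starting fluorescence within 5 SD of its mean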;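 further: negative B-score means less thallium flux so channel inhibition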
KCNQ1 act: potentiators or activators of KCNQ1 channel, primary screen, cell-based, thallium flux, high-throughput; B-score at 10 µM; actives 0.35% (n = 310,000); Potassium voltage-gated channel subfamily KQT member 1 (Homo sapiens), P51787; CHO-K1 KCNQ1, thallium flux FluxOR fluorescence; active compounds read high;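 active means fluorescence ratio B-score, a plate-corrected score, at least three library SD, with initial intensity B-score within 5 SD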
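Material: CHO-K1 cells stably expressing KCNQ1. Medium: assay buffer for compound exposure, DMSO matched across wells. Reagent: K+/Tl+ depolarizing stimulus. Compound dosing: single-concentration screen. Times: 37 °C overnight plating, 90-min dark dye load, 20-min compound pretreatment. Technique: FluxOR Tl+ flux fluorescence.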
hERG rescue: hERG rescue from dofetilide block, primary screen, cell-based, CHO-hERG, FluxOR thallium flux, dofetilide IC70 | Voltage-gated inwardly rectifying potassium channel KCNH2 (Homo sapiens), Q12809 | dofetilide IC70 present | activation (rescue from dofetilide block), less the hit threshold, % at 10 µM | actives 0.51% (n = 310,000);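 active means activation above the mean of controls blocked by dofetilide plus 5 SD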;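 further: thallium influx through hERG after potassium depolarization seen as dye fluorescence rise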
Kir21 block: inhibitors of mouse Kir2.1 inward-rectifier potassium channel. HEK293-Kir2.1, FluxOR thallium flux fluorescence; active compounds read low. Inward rectifier potassium channel 2 (Mus musculus), P35561. actives 0.85% (n = 310,000). AID 1672, 2009. B-score at 10 µM;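 active means fluorescence ratio B-score at or below minus 3 SD of library scores, with starting-brightness B-score within 2 SD, cut at about -4.2 in these data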;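 further: channel flux triggered by added potassium and thallium sulfate stimulus; B-score of peak minus minimum fluorescence over baseline after thallium stimulus; more negative B-score means stronger Kir2.1 block with less thallium influx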
KCNK3 inh: human KCNK3 channel inhibitors, primary screen, CHO cells, FluxOR thallium flux, B-score; Potassium channel subfamily K member 3 (Homo sapiens), O14649; FluxOR fluorescence; active compounds read low; B-score at 10 µM; actives 0.84% (n = 340,000);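 active means B-score under library mean minus 4 SD, starting fluorescence ratio at most library mean plus 5 SD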;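 further: more negative B-score means stronger inhibition of thallium flux through KCNK3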
Target sequence (O14649 whole entry, looked up): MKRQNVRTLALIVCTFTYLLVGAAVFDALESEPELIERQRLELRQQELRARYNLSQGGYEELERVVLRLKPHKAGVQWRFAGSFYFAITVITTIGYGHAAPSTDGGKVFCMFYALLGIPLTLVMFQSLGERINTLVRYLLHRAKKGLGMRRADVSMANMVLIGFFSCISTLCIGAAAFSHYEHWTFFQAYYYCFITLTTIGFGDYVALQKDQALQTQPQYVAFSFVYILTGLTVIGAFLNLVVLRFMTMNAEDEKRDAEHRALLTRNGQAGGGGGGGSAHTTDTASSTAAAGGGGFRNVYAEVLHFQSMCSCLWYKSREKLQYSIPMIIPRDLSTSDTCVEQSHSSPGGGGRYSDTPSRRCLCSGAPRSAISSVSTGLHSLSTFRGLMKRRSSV
KCNQ1 inh: inhibitors of human KCNQ1 channel, primary screen, cell-based, thallium flux, high-throughput; CHO-K1 KCNQ1, FluxOR thallium flux fluorescence; active compounds read high; B-score at 10 µM; Potassium voltage-gated channel subfamily KQT member 1 (Homo sapiens), P51787; AID 2642, 2010; actives 1.3% (n = 310,000);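 active means compounds whose thallium flux B-score, printed positive for inhibition, exceeds three library SD while starting fluorescence stays within three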;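 further: channel opened by potassium depolarization with thallium stimulus after 20 min compound exposure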
* hit, by the source's call. Compounds with a hit are over-represented: about 3.7% of the library has one in this group of screens.

What do the screens show for `Cc1cnc(C(=O)N2CCc3c([nH]c4ccccc34)C2c2ccc(F)cc2)cn1` (stereo not drawn)?
KCNK9 block: inactive; KCNQ1 act: inactive; hERG rescue: -0.1; Kir21 block: -0.16; KCNK3 inh: inactive; KCNQ1 inh: inactive

Results for C#CCNC(=O)C1=C[C@@H](c2ccccc2)C[C@@H](OCc2ccc(CO)cc2)O1 ?
KCNK9 block: inactive; KCNQ1 act: inactive; hERG rescue: -11.1; Kir21 block: -5.6*; KCNK3 inh: inactive; KCNQ1 inh: inactive

What do the screens show for `Cc1ccc(C(=O)CC(=O)COc2ccc(Cl)cc2C)cc1`?
KCNK9 block: inactive; KCNQ1 act: 7*; hERG rescue: -3.3; Kir21 block: -0.34; KCNK3 inh: inactive; KCNQ1 inh: inactive

How did CCCc1cc(=O)[nH]c(SCC(=O)c2cc(C)n(C3CC3)c2C)n1 do in these assays?
KCNK9 block: inactive; KCNQ1 act: inactive; hERG rescue: -11.2; Kir21 block: -4.49*; KCNK3 inh: inactive; KCNQ1 inh: inactive

Results for CC(Sc1nc2ccccc2s1)C(=O)NC1CCCc2ccccc21 (stereo not drawn) ?
KCNK9 block: inactive; KCNQ1 act: inactive; hERG rescue: -10.8; Kir21 block: -5.84*; KCNK3 inh: inactive; KCNQ1 inh: inactive

Results for O=C(NC1CC2CCC(C1)N2Cc1nnnn1Cc1ccco1)NC12CC3CC(CC(C3)C1)C2 (stereo not drawn) ?
KCNK9 block: inactive; KCNQ1 act: inactive; hERG rescue: -16.8; Kir21 block: 0.55; KCNK3 inh: inactive; KCNQ1 inh: inactive

How did Cc1cc2nc(-c3ccc(SCc4ccc(C(=O)O)cc4)nc3)[nH]c2cc1C do in these assays?
KCNK9 block: inactive; KCNQ1 act: inactive; hERG rescue: -8.9; Kir21 block: -1.48; KCNK3 inh: inactive; KCNQ1 inh: inactive

What do the screens show for `Cc1cc2nc(N)sc2cc1[N+](=O)[O-]`?
KCNK9 block: inactive; KCNQ1 act: inactive; hERG rescue: 5.0*; Kir21 block: 1.69; KCNK3 inh: inactive; KCNQ1 inh: inactive

Results for O=C1C(Cl)=C(Nc2ccc3cn[nH]c3c2)C(=O)c2ccccc21 ?
KCNK9 block: inactive; KCNQ1 act: inactive; hERG rescue: -8.6; Kir21 block: 1.11; KCNK3 inh: inactive; KCNQ1 inh: 9*

How did CC(C)C(=O)Nc1ccc(NC(=O)c2ccco2)cn1 do in these assays?
KCNK9 block: inactive; KCNQ1 act: inactive; hERG rescue: -5.7; Kir21 block: 0.69; KCNK3 inh: inactive; KCNQ1 inh: inactive

Results for CCOC(=O)c1sc(NC(=O)c2c(C)nn(Cc3ccccc3)c2C)cc1C ?
KCNK3 inh: -11.2*

Results for COCCOC(=O)C1=C(N)OC2=C(C(=O)CC(C)(C)C2)C1c1cccnc1 (stereo not drawn) ?
KCNK9 block: inactive; KCNQ1 act: inactive; hERG rescue: 5.2*; Kir21 block: 1.31; KCNK3 inh: inactive; KCNQ1 inh: inactive

Results for CC(OC(=O)CNC(=O)c1sc2ccccc2c1Cl)C(=O)NC1(C#N)CCCCC1 (stereo not drawn) ?
KCNK3 inh: inactive

How did NS(=O)(=O)c1ccc(N=Nc2c[nH]c(=O)c(O)c2)cc1 do in these assays?
KCNK9 block: inactive; KCNQ1 act: inactive; hERG rescue: -11.1; Kir21 block: -1.01; KCNK3 inh: inactive; KCNQ1 inh: inactive

What do the screens show for `Clc1cccc(Cl)c1CSc1cc2c(nn1)-c1ccccc1CC2`?
KCNK9 block: inactive; KCNQ1 act: inactive; hERG rescue: -20.6; Kir21 block: 0.43; KCNK3 inh: inactive; KCNQ1 inh: inactive

What do the screens show for `O=[N+]([O-])c1ccc(/C([O-])=C(/C(=S)NCc2ccco2)[n+]2ccccc2)cc1`?
KCNK9 block: inactive; KCNQ1 act: 8*; hERG rescue: -8.4; Kir21 block: 0.02; KCNK3 inh: inactive; KCNQ1 inh: inactive
